Laboratory results from ChEMBL document CHEMBL4257459, “Synergistic antifungal effect of cyclized chalcone derivatives and fluconazole against Candida albicans” (2017).
Values after ≈ are worked out from the molar mass of the structure shown.

Legend:
[1] = tested on: Candida albicans; experiment: Antifungal activity against fluconazole resistant Candida albicans 167-1 by CLSI protocol based broth microdilution method; assay type: functional
Procedure, shortened: (§1)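 Broth microdilution per CLSI M27-A3 against clinical C. albicans isolates. Strains sub-cultured at least twice on Tryptone Soya Agar, 37 °C, 48 h. Compounds dissolved in DMSO at 2000 μg mL–1 stock. Fluconazole positive control, plus culture, media and vehicle controls. Run in duplicate; MIC in μg mL–1.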

[2] = tested on: Candida albicans; experiment: Antifungal activity against fluconazole resistant Candida albicans 167-1 in presence of fluconazole by CLSI protocol based broth microdilution method; assay type: functional
Procedure, shortened: (§2)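 Checkerboard-style combination with fluconazole at a 1 : 1 ratio, over concentrations 2–4 fold below each agent's MIC alone, by CLSI broth microdilution. Fractional inhibitory concentration index calculated and interpreted as synergy (<0.5), additive (0.5–1), indifferent or antagonistic.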

[3] = tested on: Candida albicans; experiment: Antifungal activity against fluconazole resistant Candida albicans 167-2 by CLSI protocol based broth microdilution method; assay type: functional; procedure, shortened: as §1
[4] = tested on: Candida albicans; experiment: Inhibition of ABC efflux pumps in fluconazole susceptible Candida albicans 003gr assessed as reduction in energy-dependent rhodamine 6G efflux in presence of 0.1 M glucose after 25 mins […] relative to control
[5] = tested on: Candida albicans; experiment: Antifungal activity against fluconazole susceptible Candida albicans 003gr by CLSI protocol based broth microdilution method; assay type: functional
Procedure, shortened: (§3)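 Clinical isolates and control strain subcultured at least twice on TSA, 37 °C, 48 h. MICs by CLSI M27-A3 broth microdilution; compounds dissolved in DMSO to 2000 μg mL–1 stock. Fluconazole positive control, culture, media and DMSO vehicle controls in each run. Duplicate experiments; MIC in μg mL–1.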

[6] = tested on: Candida albicans; experiment: Antifungal activity against fluconazole susceptible Candida albicans 003gr in presence of fluconazole by CLSI protocol based broth microdilution method; assay type: functional
[7] = tested on: Candida albicans; experiment: Antifungal activity against fluconazole susceptible Candida albicans 0072gr by CLSI protocol based broth microdilution method; assay type: functional; procedure, shortened: as §3
[8] = tested on: Candida albicans; experiment: Antifungal activity against Candida albicans ATCC 90028 by CLSI protocol based broth microdilution method; assay type: functional; procedure, shortened: as §3
[9] = tested on: Candida albicans; experiment: Antifungal activity against fluconazole susceptible Candida albicans 0072gr in presence of fluconazole by CLSI protocol based broth microdilution method; assay type: functional
[10] = tested on: Candida albicans; experiment: Antifungal activity against fluconazole susceptible Candida albicans 004B1 by CLSI protocol based broth microdilution method; assay type: functional; procedure, shortened: as §3
[11] = tested on: Candida albicans; experiment: Inhibition of ABC efflux pumps in fluconazole resistant Candida albicans 167-1 assessed as reduction in energy-dependent rhodamine 6G efflux in presence of 0.1 M glucose after 25 mins […] relative to control
[12] = tested on: Candida albicans; experiment: Inhibition of ergosterol biosynthesis in fluconazole resistant Candida albicans A171 at 0.5 to 1 times MIC relative to control; assay type: functional
Procedure, shortened: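 Total sterols quantified by alcoholic KOH extraction in cells grown in 50 ml TSB with compounds at MIC and ½ MIC; untreated and 8 μg mL–1 fluconazole controls. Spectral scan; ergosterol content from A281.5 and A230 absorbances, dilution factor and pellet weight, correcting for 24(28) DHE.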

[13] = tested on: Candida albicans; experiment: Antifungal activity against fluconazole susceptible Candida albicans 002B1 by CLSI protocol based broth microdilution method; assay type: functional; procedure, shortened: as §3
[14] = tested on: Candida albicans; experiment: Antifungal activity against fluconazole susceptible Candida albicans 004gr in presence of fluconazole by CLSI protocol based broth microdilution method; assay type: functional
[15] = tested on: Candida albicans; experiment: Antifungal activity against fluconazole susceptible Candida albicans 004gr by CLSI protocol based broth microdilution method; assay type: functional; procedure, shortened: as §3
[16] = tested on: Candida albicans; experiment: Inhibition of ABC efflux pumps in fluconazole susceptible Candida albicans 0079gr assessed as reduction in energy-dependent rhodamine 6G efflux in presence of 0.1 M glucose after 25 mins by fluorescence assay relative to control
Procedure, shortened: (§4)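 Cells grown in TSB at 37 °C for 8 h, washed, resuspended in glucose-free PBS at 1 × 10^8 cells. De-energized 45 min with 5 mM deoxyglucose plus 5 mM dinitrophenol. […] Washed, sampled 5–25 min, then 0.1 M glucose added. Absorbance 527 nm, R6G from standard curve.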

[17] = tested on: Candida albicans; experiment: Inhibition of ABC efflux pumps in fluconazole susceptible Candida albicans 002B1 assessed as reduction in energy-dependent rhodamine 6G efflux in presence of 0.1 M glucose after 25 mins […] relative to control
[18] = tested on: Candida albicans; experiment: Antifungal activity against fluconazole susceptible Candida albicans 0079gr in presence of fluconazole by CLSI protocol based broth microdilution method; assay type: functional
[19] = tested on: Candida albicans; experiment: Inhibition of ABC efflux pumps in fluconazole resistant Candida albicans A171 assessed as reduction in energy-dependent rhodamine 6G efflux in presence of 0.1 M glucose after 25 mins by fluorescence assay relative to control; procedure, shortened: as §4
[20] = tested on: Candida albicans; experiment: Antifungal activity against Candida albicans ATCC 90028 in presence of fluconazole by CLSI protocol based broth microdilution method; assay type: functional
[21] = tested on: Candida albicans; experiment: Antifungal activity against fluconazole susceptible Candida albicans 002B1 in presence of fluconazole by CLSI protocol based broth microdilution method; assay type: functional
[22] = tested on: Candida albicans; experiment: Inhibition of ABC efflux pumps in fluconazole susceptible Candida albicans 0072gr assessed as reduction in energy-dependent rhodamine 6G efflux in presence of 0.1 M glucose after 25 mins […] relative to control
[23] = tested on: Candida albicans; experiment: Antifungal activity against fluconazole resistant Candida albicans A171 by CLSI protocol based broth microdilution method; assay type: functional; procedure, shortened: as §1
[24] = tested on: Candida albicans; experiment: Inhibition of ABC efflux pumps in fluconazole susceptible Candida albicans 004B1 assessed as reduction in energy-dependent rhodamine 6G efflux in presence of 0.1 M glucose after 25 mins by fluorescence assay relative to control; procedure, shortened: as §4
[25] = tested on: Candida albicans; experiment: Antifungal activity against fluconazole resistant Candida albicans A171 in presence of fluconazole by CLSI protocol based broth microdilution method; assay type: functional; procedure, shortened: as §2
[26] = tested on: Candida albicans; experiment: Inhibition of ergosterol biosynthesis in fluconazole susceptible Candida albicans ATCC 90028 at 0.5 to 1 times MIC relative to control; assay type: functional
Procedure, shortened: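 ATCC90028 grown in 50 ml TSB with MIC and ½ MIC of compound; untreated and 8 μg mL–1 fluconazole controls. Sterols extracted by alcoholic KOH method and spectrophotometrically scanned; ergosterol % calculated from A281.5 and A230 (E values 290 and 518) with dilution factor, per pellet weight.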

[27] = tested on: Candida albicans; experiment: Inhibition of ABC efflux pumps in fluconazole susceptible Candida albicans 004gr assessed as reduction in energy-dependent rhodamine 6G efflux in presence of 0.1 M glucose after 25 mins by fluorescence assay relative to control; procedure, shortened: as §4
[28] = tested on: Candida albicans; experiment: Antifungal activity against fluconazole susceptible Candida albicans 0079gr by CLSI protocol based broth microdilution method; assay type: functional; procedure, shortened: as §3
[29] = tested on: Candida albicans; experiment: Inhibition of ABC efflux pumps in fluconazole resistant Candida albicans 167-2 assessed as reduction in energy-dependent rhodamine 6G efflux in presence of 0.1 M glucose after 25 mins […] relative to control
[30] = tested on: Candida albicans; experiment: Antifungal activity against fluconazole susceptible Candida albicans 004B1 in presence of fluconazole by CLSI protocol based broth microdilution method; assay type: functional
[31] = tested on: Candida albicans; experiment: Antifungal activity against fluconazole resistant Candida albicans 167-2 in presence of fluconazole by CLSI protocol based broth microdilution method; assay type: functional; procedure, shortened: as §2

| Structure (SMILES) | MIC [1] [mg/L] | fractional inhibitory concentration index (FICI) [2] | MIC [3] [mg/L] | inhibition [4] [%] | MIC [5] [mg/L] | fractional inhibitory concentration index (FICI) [6] | MIC [7] [mg/L] | MIC [8] [mg/L] | fractional inhibitory concentration index (FICI) [9] | MIC [10] [mg/L] | inhibition [11] [%] | inhibition (INH) [12] | MIC [13] [mg/L] | fractional inhibitory concentration index (FICI) [14] | MIC [15] [mg/L] | inhibition [16] [%] | inhibition [17] [%] | fractional inhibitory concentration index (FICI) [18] | inhibition [19] [%] | fractional inhibitory concentration index (FICI) [20] | also measured |
| --- | --- | --- | --- | --- | --- | --- | --- | --- | --- | --- | --- | --- | --- | --- | --- | --- | --- | --- | --- | --- | --- |
| NC(=S)N1N=C(c2ccccc2)CC1c1ccccc1 (configuration not stated) | 500 (≈ 1780 µM) | 0.75 - 1.5 | 500 (≈ 1780 µM) | < 20 | 125 to 500 (≈ 444 to 1780 µM) | 1.97 - 4.28 | 125 to 500 (≈ 444 to 1780 µM) | 125 to 500 (≈ 444 to 1780 µM) | 1.97 - 4.28 | 125 to 500 (≈ 444 to 1780 µM) | < 20 | 49 - 94% | 125 to 500 (≈ 444 to 1780 µM) | 1.97 - 4.28 | 125 to 500 (≈ 444 to 1780 µM) | < 20 | < 20 | 1.97 - 4.28 | < 20 | 1.97 - 4.28 | fractional inhibitory concentration index (FICI) [21]: 1.97 - 4.28; inhibition [22]: < 20%; MIC [23]: 500 mg/L (≈ 1780 µM); inhibition [24]: < 20%; fractional inhibitory concentration index (FICI) [25]: 0.75 - 1.5; inhibition (INH) [26]: 66 - 99%; inhibition [27]: < 20%; MIC [28]: 125 to 500 mg/L (≈ 444 to 1780 µM); inhibition [29]: < 20%; fractional inhibitory concentration index (FICI) [30]: 1.97 - 4.28; fractional inhibitory concentration index (FICI) [31]: 0.75 - 1.5 |
| O=C(/C=C/c1ccccc1)c1ccccc1 [CHALCONE] | 31 to 62 (≈ 149 to 298 µM) | 0.562 - 0.62 | 31 to 62 (≈ 149 to 298 µM) | < 20 | 31 to 62 (≈ 149 to 298 µM) | 0.75 - 4.38 | 31 to 62 (≈ 149 to 298 µM) | 31 to 62 (≈ 149 to 298 µM) | 0.75 - 4.38 | 31 to 62 (≈ 149 to 298 µM) | < 20 | 49 - 94% | 31 to 62 (≈ 149 to 298 µM) | 0.75 - 4.38 | 31 to 62 (≈ 149 to 298 µM) | < 20 | < 20 | 0.75 - 4.38 | < 20 | 0.75 - 4.38 | fractional inhibitory concentration index (FICI) [21]: 0.75 - 4.38; inhibition [22]: < 20%; MIC [23]: 31 to 62 mg/L (≈ 149 to 298 µM); inhibition [24]: < 20%; fractional inhibitory concentration index (FICI) [25]: 0.562 - 0.62; inhibition (INH) [26]: 66 - 99%; inhibition [27]: < 20%; MIC [28]: 31 to 62 mg/L (≈ 149 to 298 µM); inhibition [29]: < 20%; fractional inhibitory concentration index (FICI) [30]: 0.75 - 4.38; fractional inhibitory concentration index (FICI) [31]: 0.562 - 0.62 |
